# Measured values as given in ChEMBL document CHEMBL1135702, “Antitumor polycyclic acridines. 8.(1) Synthesis and telomerase-inhibitory activity of methylated pentacyclic acridinium salts” (J Med Chem, 2002).
# How the values were obtained:
# [1] = biological target: Telomerase reverse transcriptase (Homo sapiens, UniProt O14746); assay: Inhibition of telomerase activity using TRAP assay
# Outline: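 Telomerase came from lysates of exponentially growing A2780 cells (CHAPS buffer, 30 min on ice, 0.1 mM AEBSF), using 40 ng protein. TS primer was extended in TRAP buffer (pH 8.3, 68 mM KCl) with 50 μM dNTPs and [α-³²P]dCTP, compound at various final concentrations, for 20 min at 25 °C. After 85 °C inactivation, the CX primer was added with Taq for 31 PCR cycles. Products were read by phosphoimaging or scintillation counting.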
# [2] = Growth inhibition in the NCI 60 cell panel; type: functional; conditions: Homo sapiens
# [3] = Selectivity index (GI50/Telomerase IC50)
# Chain of Telomerase reverse transcriptase (O14746 whole entry): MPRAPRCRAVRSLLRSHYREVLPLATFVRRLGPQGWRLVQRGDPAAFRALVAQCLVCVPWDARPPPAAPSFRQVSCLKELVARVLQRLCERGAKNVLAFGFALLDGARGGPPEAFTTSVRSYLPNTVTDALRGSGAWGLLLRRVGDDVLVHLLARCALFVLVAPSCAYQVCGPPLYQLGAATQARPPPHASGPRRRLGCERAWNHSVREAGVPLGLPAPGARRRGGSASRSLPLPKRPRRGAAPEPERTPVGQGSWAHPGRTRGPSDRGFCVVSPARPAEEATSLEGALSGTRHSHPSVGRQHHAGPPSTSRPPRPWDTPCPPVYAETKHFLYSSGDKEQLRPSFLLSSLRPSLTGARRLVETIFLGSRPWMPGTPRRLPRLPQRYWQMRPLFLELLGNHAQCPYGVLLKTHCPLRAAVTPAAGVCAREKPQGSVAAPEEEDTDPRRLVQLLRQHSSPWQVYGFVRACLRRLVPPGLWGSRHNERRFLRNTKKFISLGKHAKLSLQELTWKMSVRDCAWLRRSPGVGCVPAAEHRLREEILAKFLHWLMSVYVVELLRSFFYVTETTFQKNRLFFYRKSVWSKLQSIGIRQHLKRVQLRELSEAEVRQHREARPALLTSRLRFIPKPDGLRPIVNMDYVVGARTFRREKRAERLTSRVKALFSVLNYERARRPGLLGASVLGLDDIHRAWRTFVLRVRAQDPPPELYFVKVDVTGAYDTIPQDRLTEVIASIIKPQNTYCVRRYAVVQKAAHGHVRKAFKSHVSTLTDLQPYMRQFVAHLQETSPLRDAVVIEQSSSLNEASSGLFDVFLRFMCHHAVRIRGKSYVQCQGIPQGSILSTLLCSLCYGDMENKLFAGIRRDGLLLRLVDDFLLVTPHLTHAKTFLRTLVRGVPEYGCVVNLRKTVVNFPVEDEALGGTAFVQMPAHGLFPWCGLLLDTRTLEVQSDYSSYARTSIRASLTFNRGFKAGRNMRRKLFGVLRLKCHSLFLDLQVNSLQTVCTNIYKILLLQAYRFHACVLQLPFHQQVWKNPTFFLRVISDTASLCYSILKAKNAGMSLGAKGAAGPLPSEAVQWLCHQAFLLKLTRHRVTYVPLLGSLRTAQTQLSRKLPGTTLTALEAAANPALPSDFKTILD
SMILES,IC50 [1] [nM],GI50 [2] [nM],SI [3]
Cc1cc2c3c([n+](C)c4ccc(F)cc4c3c1)-c1cc(F)ccc1N2C,330,13200,40
c1ccc2c(c1)Nc1cccc3cc4[n+](c-2c13)CCC4,–,90,–
CN1c2ccccc2-c2c3c1cccc3c1ccccc1[n+]2C,380,–,–
Cc1cc2c3c([n+](C)c4ccc(Cl)cc4c3c1)-c1cc(Cl)ccc1N2C,250,4170,17
Cc1ccc2c(c1)-c1c3c(cc(C)cc3c3cc(C)ccc3[n+]1C)N2C,250,410,1.8
Cc1cc2c3c([n+](C)c4ccccc4c3c1)-c1ccccc1N2C,760,1290,1.7
CCN1c2ccccc2-c2c3c1cc(C)cc3c1ccccc1[n+]2CC,2000,1100,0.5
